E coli WT exp: blocks growth of wild type E. coli BW25113 | OD600 absorbance | growth inhibition, % at 100 µM | 98,000 tested, 0.15% active | AID 710;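 active means growth inhibition above about 50% at one test dose, limit read from the data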;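 further: growth measured after 20 h incubation at 37 °C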
CYP2C9 activ: increases human cytochrome P450 2C9 activity; AID 1024; 96,000 tested, 1.4% active; recombinant CYP2C9, luciferin-H conversion, luminescence; hits give high values; factor 1 = untreated enzyme, 0 = blocked; activation factor at 5 µM; P11712;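 active means activation factor of 2 or more for CYP2C9 at a 5 µM dose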;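 further: 0 = sulfaphenazole-blocked wells and 1 = vehicle-only wells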
CYP2C19 activ: increases human CYP2C19 enzyme activity. P33261. recombinant CYP2C19, luciferin-H EGE luminescence; hits give high values; 0 = fully inhibited enzyme, 1 = untreated enzyme. activation factor at 5 µM. 96,000 tested, under 10 active;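 active means activation factor of at least 2 at 5 µM in the primary screen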;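 further: 0 = wells with 2.5 mM tranylcypromine and 1 = vehicle-only wells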
Target sequence (P33261 whole entry, looked up): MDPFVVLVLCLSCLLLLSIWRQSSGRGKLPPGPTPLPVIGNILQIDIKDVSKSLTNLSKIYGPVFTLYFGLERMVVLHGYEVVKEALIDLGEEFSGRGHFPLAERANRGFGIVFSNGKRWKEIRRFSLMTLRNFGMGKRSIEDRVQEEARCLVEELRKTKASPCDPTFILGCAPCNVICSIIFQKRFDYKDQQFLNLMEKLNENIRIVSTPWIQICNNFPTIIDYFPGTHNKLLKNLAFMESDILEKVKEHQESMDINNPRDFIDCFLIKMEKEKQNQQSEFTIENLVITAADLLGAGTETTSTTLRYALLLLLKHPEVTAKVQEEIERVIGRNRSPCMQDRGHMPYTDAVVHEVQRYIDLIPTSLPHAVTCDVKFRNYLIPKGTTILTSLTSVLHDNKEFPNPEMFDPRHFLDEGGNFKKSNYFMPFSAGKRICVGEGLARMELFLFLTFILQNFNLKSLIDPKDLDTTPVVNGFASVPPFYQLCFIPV
CYP2C9 inhib: human CYP2C9 inhibition. AID 777. CYP2C9 Supersomes, luciferin-H conversion, luminescence. P11712. 96,000 tested, 20% active. inhibition, % at 5 µM;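 active means blocking of liver enzyme CYP2C9 beyond about 50% at 5 µM, limit read from the data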
tolC growth inh: growth inhibitors of E. coli BW25113 tolC mutant. 65,000 tested, 2.2% active. growth inhibition, % at 10 µM (by protocol). AID 573. OD615;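 active means growth inhibition at or above a cutoff equal to the mean over every tested compound plus 3 SD, cut at about 60% in these data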;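 further: growth measured after 20 h incubation at 37 °C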
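Test system – E. coli BW25113 ΔtolC::kan, tolC deletion mutant strain · Detection – OD at 615 nm · Buffer or medium – LB with kanamycin 50 µg/mL · Times – 20 h compound exposure of bacteria at 37 °C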
CYP2C19 inhib: inhibitors of human CYP2C19; P33261; CYP2C19 Supersomes, luciferin-H EGE luminescence, 30 min; inhibition, % at 5 µM; 96,000 tested, 21% active; AID 778;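 active means CYP2C19 inhibition above a set limit at 5 µM in the primary screen, cut at about 50% in these data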;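 further: plate controls were negative control wells for no effect and 2.5 mM tranylcypromine positive control for full effect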
The depositor's hits bear a star; x = no result shown. Most compounds without a hit are left out; they make up all but 29% or so of the library.

SMILES | E coli WT exp | CYP2C9 activ | CYP2C19 activ | CYP2C9 inhib | tolC growth inh | CYP2C19 inhib
COc1ccc2nc(C(F)(F)C(F)(F)F)c(C#N)c(N)c2c1 | 4 | 0.7 | 1 | 26 | x | 2
Cc1ccc(S(=O)(=O)N2CCCC2C(=O)NC2=NCCS2)cc1 (stereo unspecified) | 2 | 1.2 | 0.7 | -18 | -18 | 25
C=CCn1c(CCNC(=O)c2cccs2)nnc1SCC(=O)Nc1cccc(F)c1 | 3 | 0.1 | 0.3 | 90* | x | 72*
Cc1ccc2c(c1)nnn2C1CCN(C(=O)c2cccs2)CC1 | 0 | 0.3 | 0.3 | 72* | 5 | 67*
COc1cc(Cl)c(S(=O)(=O)NCCCN2CCOCC2)cc1Cl | 1 | 1.9 | 0.5 | -90 | -11 | 46
COCCNC(=O)c1ccc2c(c1)nc(C)n2-c1cc(OC)c(OC)c(OC)c1 | 7 | 1.2 | 1.1 | -17 | -4 | -8
CCOc1ccc(NC(=O)CSc2nnnn2CC(=O)O)cc1 | 1 | x | x | x | -25 | x
COc1ccc(-c2nc(CN3CCC(C(=O)N4CCc5ccccc54)CC3)c(C)o2)cc1OC | 8 | 0.7 | 0.9 | 30 | 6 | 13
COc1ccccc1N1CCN(S(=O)(=O)c2ccc3c4c(cccc24)C(=O)N3C)CC1 | -6 | 0.3 | 0.4 | 72* | 10 | 64*
CCCC(C(=O)NC1CCCC1)N(Cc1cccs1)C(=O)c1snc(C(N)=O)c1N (stereo unspecified) | 10 | 0.8 | 0.7 | 19 | 21 | 28
O=C1C(=O)N(CCCn2ccnc2)C(c2cccnc2)/C1=C(/O)c1ccc(Br)cc1 (stereo unspecified) | x | x | x | x | -7 | x
CCOc1ccc(C2C(C(=O)OC)=CN(CCOC)C=C2C(=O)OC)cc1 | 0 | 0.8 | 0.6 | 23 | 2 | 43
CCn1cc(C(=O)O)c(=O)c2cnc(N3CCN(C(=O)Nc4cccc5ccccc45)CC3)nc21 | x | 1 | 1 | 0 | 18 | 4
CCS(=O)(=O)Nc1ccc2c(c1)N(C(C)=O)c1ccccc1CC2 | -5 | 0.3 | 0.7 | 70* | 7 | 25
O=c1c2ccccc2nc(SCc2nnc(-c3ccccc3)o2)n1-c1ccccc1 | x | 0 | 0.6 | 95* | 37 | 35
Oc1ccccc1-c1cc(-c2ccco2)[nH]n1 | 17 | 0.5 | 0.6 | 51* | x | 38
Cc1nn(-c2ccccc2)c2c1C(c1ccc(F)cc1F)C(C#N)=C(N)O2 (stereo unspecified) | -1 | 0.2 | 0.3 | 82* | 5 | 68*
Cc1c(C(=O)NCc2cccnc2)oc2ccc(S(=O)(=O)N3CCCCC3)cc12 | -1 | x | x | x | -2 | x
CN(C)S(=O)(=O)c1cccc2nsnc12 | -2 | 0.9 | 0.8 | 12 | -17 | 16
CCOc1cc(/C=C2\C(=O)N(c3ccc(C(N)=O)cc3)N=C2C)ccc1OC(=O)c1cccs1 | -4 | 0.7 | 0.3 | 25 | x | 67*
O=C(COC(=O)c1cc(S(=O)(=O)N2CCOCC2)ccc1O)NCC1CCCO1 (stereo unspecified) | 1 | 0.9 | 1 | 8 | -9 | 5
O=C(Cc1ccccc1)Nc1c(C(=O)N2CCOCC2)cnn1-c1ccccc1 | 2 | 1.1 | 1.1 | -6 | -4 | -6
COc1cccc(OC)c1C(=O)Nc1ccccc1N1CCCC1 | -1 | 1 | 0.9 | 2 | -3 | 10
CCN(CCCNC(=O)CC1Oc2ccc(C)cc2NC1=O)Cc1ccccc1 (stereo unspecified) | 5 | 1 | 1 | -1 | -1 | -4
Cc1ccc(-c2nnc(N3CCN(C(=O)COc4ccccc4)CC3)c3ccccc23)cc1 | -7 | 0.1 | 0.2 | 87* | x | 79*
SMILES | E coli WT exp | CYP2C9 activ | CYP2C19 activ | CYP2C9 inhib | tolC growth inh | CYP2C19 inhib
COC(=O)c1ccc(Sc2ccc(C)cc2)c(N)c1 | 10 | 0.7 | 0.6 | 31 | 12 | 35
O=C(NCc1ccccn1)C1CCC(=O)N1C1CCCCC1 (stereo unspecified) | 10 | 1.1 | 1 | -12 | x | -3
O=C(CSc1nnnn1-c1ccc(Cl)cc1)N1CCc2ccccc2C1 | -16 | 0.6 | 0.3 | 37 | 1 | 74*
Cn1cnnc1SCC(=O)c1ccc2c(c1)OCCO2 | 14 | 1.2 | 1.1 | -20 | x | -13
CCOC(=O)CNc1nnc(SCC(=O)OCC)[nH]c1=O | 2 | 1 | 1 | 2 | -23 | 5
CCCC(=O)c1ccc2c(c1)OCCO2 | 16 | 0.8 | 0.8 | 22 | x | 20
O=C(Nc1cccc(Cl)c1)c1ccc(-n2cncn2)c([N+](=O)[O-])c1 | 19 | 0 | 0 | 100* | x | 100*
Cc1ccccc1OCCNC(=O)CNC(=O)c1ccccc1O | -4 | 0.6 | 0.6 | 42 | 19 | 43
COc1ccccc1NC(=O)c1ccccc1-c1nc(-c2ccccc2OC)no1 | -7 | 0.2 | 0.4 | 78* | 36 | 64*
Cc1nc2nc(SCC(=O)NCc3ccco3)nn2c(C)c1Cc1c(F)cccc1Cl | -10 | 0.1 | 0.6 | 88* | 11 | 43
COc1ccc(OC)c(C2CC(=O)c3c([nH]c(C(=O)OC(C)C)c3C)C2)c1 (stereo unspecified) | -6 | 0.4 | 0.5 | 58* | 31 | 46
O=C(COc1c(F)c(F)cc(F)c1F)NC(=O)NC1CCCC1 | 10 | 0.9 | 0.7 | 12 | 7 | 27
Nn1c(SCc2cccc3ccccc23)nnc1-c1ccco1 | -2 | 2.6* | 0.6 | -164 | -10 | 36
CN(Cc1ccccc1)Cc1nc2c(c(=O)n(C)c(=O)n2C)n1Cc1ccc(F)cc1 | 2 | 0.3 | 0.7 | 72* | 40 | 26
O=C(O)C1CCCN1S(=O)(=O)c1ccc2ccccc2c1 (stereo unspecified) | 2 | x | x | x | -5 | x
Nc1nc(SCc2nc(-c3ccccc3)no2)[nH]c(=O)c1-c1ccccc1 | 8 | 0.2 | 0.3 | 82* | x | 73*
COc1cc(=O)[nH]c(=O)n1CC(=O)c1ccccc1 | 1 | x | x | x | 11 | x
FC(F)(F)c1nc(N2CCCC2)ncc1-c1nnnn1-c1ccc(Cl)cc1 | 5 | 0.6 | 0.1 | 39 | x | 90*
CCOc1ccc(S(=O)(=O)N2CCN(S(=O)(=O)c3ccc(OCC)cc3)C(C)C2)cc1 (stereo unspecified) | x | 0.8 | 0.8 | 22 | 11 | 19
CCOC(=O)Cc1csc(NC(=O)c2cccc(OC)c2)n1 | 7 | 0.3 | 0.7 | 65* | -4 | 27
COc1ccc(NC(=O)CSc2nnc(CCC(=O)Nc3ccc(C)c(Cl)c3)n2C)cc1 | 3 | 0.3 | 0.9 | 66* | x | 12
CCOc1ccc(S(=O)(=O)Nc2ccc(Cl)cn2)c(C)c1C | -5 | 0.6 | 0.6 | 36 | 32 | 39
COc1nc(-c2ccc(Cl)cc2)ccc1-c1noc(-c2ccco2)n1 | 1 | 0.7 | 0.9 | 31 | 3 | 8
CC(C)C(NS(=O)(=O)c1ccc2c(c1)OCCO2)C(=O)NCCc1ccccn1 (stereo unspecified) | 2 | 0.9 | 0.7 | 8 | -8 | 32
COc1ccc(NC(=O)C2CCN(S(=O)(=O)c3cccnc3)CC2)cc1Cl | x | x | x | x | -6 | x

Assay outcomes deposited in PubChem BioAssay by several laboratories.
